Experiments:
[1] = molecular target: Non-receptor tyrosine-protein kinase TYK2 (Homo sapiens, UniProt P29597); assay: Inhibition of recombinant TYK2
Method in brief: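 Purified recombinant kinases were tested under optimized conditions with peptide substrates. ATP was set at each kinase's Km. Phosphorylation was read out by microfluidic mobility shift, and IC50 values were determined.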

[2] = molecular target: Rho-associated protein kinase 2 (Homo sapiens, UniProt O75116); assay: Inhibition of recombinant ROCK2
Chain of Rho-associated protein kinase 2 (O75116 whole entry): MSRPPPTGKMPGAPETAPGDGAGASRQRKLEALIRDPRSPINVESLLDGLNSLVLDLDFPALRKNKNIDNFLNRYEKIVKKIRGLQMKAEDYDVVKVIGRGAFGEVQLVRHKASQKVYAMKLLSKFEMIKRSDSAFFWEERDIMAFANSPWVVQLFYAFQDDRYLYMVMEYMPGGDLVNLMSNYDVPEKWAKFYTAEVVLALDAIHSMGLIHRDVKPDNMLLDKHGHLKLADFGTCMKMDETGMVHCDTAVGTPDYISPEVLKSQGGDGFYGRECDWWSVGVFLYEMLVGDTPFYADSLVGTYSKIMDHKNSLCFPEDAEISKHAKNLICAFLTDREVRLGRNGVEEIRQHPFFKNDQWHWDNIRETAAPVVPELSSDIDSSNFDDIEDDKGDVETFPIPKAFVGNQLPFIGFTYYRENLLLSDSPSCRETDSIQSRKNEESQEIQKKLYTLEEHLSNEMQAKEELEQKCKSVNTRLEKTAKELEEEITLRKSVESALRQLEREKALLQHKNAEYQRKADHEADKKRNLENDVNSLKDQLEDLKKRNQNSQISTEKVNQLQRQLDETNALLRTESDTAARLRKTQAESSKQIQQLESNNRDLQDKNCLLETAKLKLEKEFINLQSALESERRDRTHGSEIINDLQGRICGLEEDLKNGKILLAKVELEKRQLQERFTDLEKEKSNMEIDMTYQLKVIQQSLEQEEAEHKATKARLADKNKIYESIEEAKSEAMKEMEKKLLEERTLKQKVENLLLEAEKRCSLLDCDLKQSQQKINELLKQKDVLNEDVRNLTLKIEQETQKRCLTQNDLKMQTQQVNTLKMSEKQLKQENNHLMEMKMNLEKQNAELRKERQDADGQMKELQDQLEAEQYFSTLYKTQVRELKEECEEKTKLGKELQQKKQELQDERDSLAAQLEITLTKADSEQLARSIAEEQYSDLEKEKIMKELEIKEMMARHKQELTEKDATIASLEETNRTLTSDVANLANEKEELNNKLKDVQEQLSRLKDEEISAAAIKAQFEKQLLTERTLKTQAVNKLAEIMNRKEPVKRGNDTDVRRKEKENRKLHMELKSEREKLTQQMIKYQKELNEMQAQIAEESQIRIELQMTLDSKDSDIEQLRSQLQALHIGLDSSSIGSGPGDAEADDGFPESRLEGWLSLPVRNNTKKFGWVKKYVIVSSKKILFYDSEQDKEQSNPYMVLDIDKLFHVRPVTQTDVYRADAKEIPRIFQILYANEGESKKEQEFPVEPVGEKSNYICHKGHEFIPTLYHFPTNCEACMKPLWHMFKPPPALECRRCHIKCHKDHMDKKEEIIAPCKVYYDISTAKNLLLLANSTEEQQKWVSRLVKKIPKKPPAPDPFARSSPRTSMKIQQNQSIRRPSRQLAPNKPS
Method in brief: (§1)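 Purified recombinant kinases under optimized conditions with peptide substrates. ATP was set at each kinase's Km. Phosphorylation was read by microfluidic mobility-shift separation of substrate and product; IC50 determined.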

[3] = test system: RT-4; assay: Antiproliferative activity against human RT4 cells overexpressing wild type FGFR3 after 72 hrs; type: functional, cell-based; details: RT-4, 72 h
Method in brief: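 Bladder cancer lines from ATCC or DSMZ were seeded in 96-well plates (RT4, RT112 at 8500 cells/well; others at 5000 cells/well) in growth medium. Compound dilutions or DMSO were added 24 h later and incubated 72 h. Cells were fixed with glutaraldehyde, stained with 0.05% methylene blue and eluted with 3% HCl, then OD650 nm was read.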

[4] = molecular target: Cyclin-dependent kinase 2 (Homo sapiens, UniProt P24941); assay: Inhibition of recombinant CDK2
Method in brief: (§2)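 Purified recombinant kinases under optimized conditions, with peptide substrates and ATP at each kinase's Km. Phosphorylation was read out by microfluidic mobility shift, and IC50 values were obtained.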

[5] = test system: Tumour; assay: Cmax in tumor of RT112/luc1 cells implanted athymic nude mouse at 5 mg/kg, iv by LC/MS/MS analysis; type: ADME, organism-based, Neoplasm; design: dose 5 mg/kg, route intravenous; details: in vivo
Method in brief: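 Female athymic nude mice carried subcutaneous RT112/luc1 tumors (5×10^6 cells, 50% Matrigel; about 300–400 mm3). Dosing was either 5 mg/kg iv by tail vein in NMP/PEG200 (1:9) or 20 mg/kg oral suspension in PEG300/D5W (2:1). Groups of mice (n = 4) were sacrificed at 0.083–24 h. Plasma and tumor levels were measured by LC-MS/MS (LOQ 5 ng/mL, 10 ng/g).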

[6] = molecular target: Serine/threonine-protein kinase PLK1 (Homo sapiens, UniProt P53350); assay: Inhibition of recombinant PLK1; method in brief: as §1
[7] = molecular target: Mitogen-activated protein kinase 14 (Homo sapiens, UniProt Q16539); assay: Inhibition of recombinant p38alpha; method in brief: as §1
[8] = molecular target: Ephrin type-A receptor 4 (Homo sapiens, UniProt P54764); assay: Inhibition of recombinant EPHA4; method in brief: as §1
[9] = molecular target: Phosphatidylinositol 4,5-bisphosphate 3-kinase catalytic subunit beta isoform (Homo sapiens, UniProt P42338); assay: Inhibition of recombinant PI3Kbeta by luminescent kinase assay
Chain of Phosphatidylinositol 4,5-bisphosphate 3-kinase catalytic subunit beta isoform (P42338 whole entry, canonical isoform): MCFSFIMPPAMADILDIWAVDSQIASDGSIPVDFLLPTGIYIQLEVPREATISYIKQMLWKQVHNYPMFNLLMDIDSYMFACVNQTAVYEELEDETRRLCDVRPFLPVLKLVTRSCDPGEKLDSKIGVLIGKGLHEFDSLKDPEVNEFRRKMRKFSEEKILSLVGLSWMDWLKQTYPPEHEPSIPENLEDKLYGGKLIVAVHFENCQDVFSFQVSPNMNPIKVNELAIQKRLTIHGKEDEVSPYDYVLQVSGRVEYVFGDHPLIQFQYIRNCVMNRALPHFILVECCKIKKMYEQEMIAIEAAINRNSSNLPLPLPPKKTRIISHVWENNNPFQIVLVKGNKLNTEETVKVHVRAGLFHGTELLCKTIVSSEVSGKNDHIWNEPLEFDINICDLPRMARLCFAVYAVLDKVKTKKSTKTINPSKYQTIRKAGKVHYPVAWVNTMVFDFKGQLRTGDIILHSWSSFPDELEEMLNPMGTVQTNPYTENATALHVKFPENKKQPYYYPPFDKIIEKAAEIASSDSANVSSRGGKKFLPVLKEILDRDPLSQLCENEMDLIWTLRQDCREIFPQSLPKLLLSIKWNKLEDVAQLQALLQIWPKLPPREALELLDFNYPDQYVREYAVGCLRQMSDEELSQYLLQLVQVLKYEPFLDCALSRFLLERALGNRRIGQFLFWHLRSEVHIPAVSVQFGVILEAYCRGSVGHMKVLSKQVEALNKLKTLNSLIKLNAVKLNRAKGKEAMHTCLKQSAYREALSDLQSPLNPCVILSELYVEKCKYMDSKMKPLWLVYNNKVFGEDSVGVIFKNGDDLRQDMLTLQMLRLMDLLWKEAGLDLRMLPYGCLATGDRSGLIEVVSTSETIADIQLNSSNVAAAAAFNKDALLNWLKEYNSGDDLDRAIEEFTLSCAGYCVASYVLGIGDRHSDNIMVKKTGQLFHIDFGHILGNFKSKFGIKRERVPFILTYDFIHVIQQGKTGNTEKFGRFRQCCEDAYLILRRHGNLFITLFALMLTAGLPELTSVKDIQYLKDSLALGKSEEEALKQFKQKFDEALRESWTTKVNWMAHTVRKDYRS

[10] = test system: Rattus norvegicus; assay: Inhibition of FGFR autophosphorylation in RT112 tumor bearing po dosed nude rowett rat assessed as decrease in pMAPK concentration administered as a single dose by Western blot analysis; type: functional, organism-based
Method in brief: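 RT112 subcutaneous xenografts in female nude Rowett rats (n = 4). Single oral gavage of the monophosphate salt at 4.25 or 8.51 mg/kg (free base equivalents) in acetic acid–acetate buffer pH 4.6/PEG300 (1:1). Tumors were collected at time points up to 24 h, frozen, homogenized and lysed. Western blots probed pFRS2(Tyr196) and pMAPK, with total FRS2, total MAPK or β-tubulin as loading controls.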

[11] = molecular target: MAP kinase-activated protein kinase 5 (Homo sapiens, UniProt Q8IW41); assay: Inhibition of recombinant MK5; method in brief: as §1
Chain of MAP kinase-activated protein kinase 5 (Q8IW41 whole entry): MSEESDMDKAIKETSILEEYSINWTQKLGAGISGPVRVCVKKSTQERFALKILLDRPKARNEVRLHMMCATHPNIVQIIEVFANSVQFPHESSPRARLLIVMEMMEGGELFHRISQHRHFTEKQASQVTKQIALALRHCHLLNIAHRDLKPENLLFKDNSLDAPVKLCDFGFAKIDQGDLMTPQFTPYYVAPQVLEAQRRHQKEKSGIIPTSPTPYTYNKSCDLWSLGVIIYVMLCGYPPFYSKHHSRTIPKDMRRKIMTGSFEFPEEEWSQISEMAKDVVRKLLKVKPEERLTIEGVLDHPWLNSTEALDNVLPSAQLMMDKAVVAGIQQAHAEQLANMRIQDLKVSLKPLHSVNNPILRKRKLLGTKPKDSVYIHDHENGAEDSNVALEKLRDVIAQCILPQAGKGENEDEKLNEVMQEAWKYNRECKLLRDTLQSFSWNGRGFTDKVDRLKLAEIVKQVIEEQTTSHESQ

[12] = Inhibition of BCR-ABL-mediated proliferation of mouse BAF3 cells transformed with TEL-Kinase construct; type: cell-based
[13] = test system: Rattus norvegicus; assay: Toxicity in nude Rowett rat xenografted with human RT112 cells assessed as morbidity at 5 mg/kg, po qd administered for 20 days; type: organism-based, RT-112; design: dose 5 mg/kg, route oral; details: in vivo, 480 h
Method in brief: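 Female nude Rowett rats carried subcutaneous RT112 tumors (1 × 10^6 cells in Matrigel), starting at about 100 mm3. The monophosphate salt was gavaged daily for 20 days at 5, 10 or 15 mg/kg (free base) in acetate buffer pH 4.6/PEG300 (1:1), n = 8. Body weight and morbidity were monitored; ANOVA with Dunnett's test.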

[14] = species: Rattus norvegicus; assay: Hepatic blood flow in Wistar rat; type: ADME, organism-based, Liver
[15] = test system: Tumour; assay: Drug uptake in tumour of nude Rowett rat bearing human RT112 cells at 8.51 mg/kg, po administered as a single dose after 7 hrs by LC-MS/MS analysis; type: ADME, organism-based, Neoplasm, RT-112; design: dose 8.51 mg/kg, route oral; details: in vivo
Method in brief: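 Nude Rowett rats bearing subcutaneous RT112 tumors (n = 4) received a single gavage of monophosphate salt at 4.25 or 8.51 mg/kg free base in acetate buffer pH 4.6/PEG300. Tumors were collected at intervals after dosing, frozen and homogenized in an equal volume of ice-cold PBS. Compound levels were measured by LC-MS/MS (LOQ 3 ng/mL).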

[16] = molecular target: Receptor tyrosine-protein kinase erbB-4 (Homo sapiens, UniProt Q15303); assay: Inhibition of recombinant ERBB4; method in brief: as §1
[17] = molecular target: Tyrosine-protein kinase CSK (Homo sapiens, UniProt P41240); assay: Inhibition of recombinant CSK; method in brief: as §2
[18] = molecular target: Serine/threonine-protein kinase N1 (Homo sapiens, UniProt Q16512); assay: Inhibition of recombinant PKN1; method in brief: as §1
Chain of Serine/threonine-protein kinase N1 (Q16512 whole entry): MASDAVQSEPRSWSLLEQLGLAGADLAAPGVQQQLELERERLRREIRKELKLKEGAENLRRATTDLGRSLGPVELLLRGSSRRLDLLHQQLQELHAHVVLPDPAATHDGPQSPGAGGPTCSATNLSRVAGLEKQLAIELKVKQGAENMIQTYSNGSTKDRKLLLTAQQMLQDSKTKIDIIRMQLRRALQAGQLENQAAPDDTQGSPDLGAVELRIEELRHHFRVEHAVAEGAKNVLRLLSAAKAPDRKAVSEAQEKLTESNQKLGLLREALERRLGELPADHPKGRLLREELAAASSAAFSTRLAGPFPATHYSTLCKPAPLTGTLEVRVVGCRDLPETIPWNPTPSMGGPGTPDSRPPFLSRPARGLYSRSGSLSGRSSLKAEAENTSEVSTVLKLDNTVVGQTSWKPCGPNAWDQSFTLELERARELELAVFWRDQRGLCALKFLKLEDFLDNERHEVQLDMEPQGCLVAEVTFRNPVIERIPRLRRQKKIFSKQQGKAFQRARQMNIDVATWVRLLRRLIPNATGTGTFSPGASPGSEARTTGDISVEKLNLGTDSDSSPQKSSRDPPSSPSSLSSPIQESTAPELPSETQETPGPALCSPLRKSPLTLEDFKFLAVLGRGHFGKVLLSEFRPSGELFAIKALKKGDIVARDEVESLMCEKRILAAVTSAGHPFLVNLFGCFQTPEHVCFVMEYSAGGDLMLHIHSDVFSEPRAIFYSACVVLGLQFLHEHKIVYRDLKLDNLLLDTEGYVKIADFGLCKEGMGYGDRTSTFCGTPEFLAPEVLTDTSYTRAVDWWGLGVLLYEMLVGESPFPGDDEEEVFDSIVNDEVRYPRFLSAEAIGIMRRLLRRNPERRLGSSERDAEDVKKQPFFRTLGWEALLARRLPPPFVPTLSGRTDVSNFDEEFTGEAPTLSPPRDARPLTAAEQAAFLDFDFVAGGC

[19] = molecular target: Mitogen-activated protein kinase 12 (Homo sapiens, UniProt P53778); assay: Inhibition of recombinant p38-gamma; method in brief: as §1
[20] = molecular target: T1, Cytochrome P450 1A2 (Homo sapiens, UniProt P05177); assay: Inhibition of CYP1A2 using CEC as substrate; type: ADME
T1 sequence (P05177 whole entry): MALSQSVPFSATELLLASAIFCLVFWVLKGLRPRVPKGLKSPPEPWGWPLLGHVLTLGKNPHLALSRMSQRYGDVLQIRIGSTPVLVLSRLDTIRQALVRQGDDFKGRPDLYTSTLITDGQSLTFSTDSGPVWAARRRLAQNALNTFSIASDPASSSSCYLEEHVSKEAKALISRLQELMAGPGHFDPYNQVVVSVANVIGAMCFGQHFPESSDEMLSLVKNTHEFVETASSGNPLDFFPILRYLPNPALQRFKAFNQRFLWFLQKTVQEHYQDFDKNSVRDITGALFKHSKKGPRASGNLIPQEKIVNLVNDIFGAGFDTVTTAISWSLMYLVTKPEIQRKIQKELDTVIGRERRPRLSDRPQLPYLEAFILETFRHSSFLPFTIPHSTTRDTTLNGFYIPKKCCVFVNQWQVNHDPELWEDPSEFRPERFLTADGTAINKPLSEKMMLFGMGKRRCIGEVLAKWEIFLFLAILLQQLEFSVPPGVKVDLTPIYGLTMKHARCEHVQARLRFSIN
Method in brief: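 Human CYP450 inhibition was measured with isoform-specific fluorogenic probe substrates: CEC for 1A2 and 2C19, MFC for 2C9, AMMC for 2D6. Incubation was at 37 °C with an NADPH-regenerating system in 384-well format. Metabolite was quantified by fluorescence, and IC50 was obtained by curve fitting.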

[21] = Tmax in Wistar rat at 10 mg/kg, po by LC-MS/MS analysis; type: ADME, organism-based; design: dose 10 mg/kg, route oral; details: in vivo
Method in brief: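 Female Wistar rats received 5 mg/kg iv into the femoral vein in NMP/PEG200 (1:9), or the monophosphate salt orally at 10 mg/kg (free base) in acetate buffer pH 4.6/PEG300. Serial sublingual plasma samples were taken from 0.083 to 24 h.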

Chain of Non-receptor tyrosine-protein kinase TYK2 (P29597 whole entry): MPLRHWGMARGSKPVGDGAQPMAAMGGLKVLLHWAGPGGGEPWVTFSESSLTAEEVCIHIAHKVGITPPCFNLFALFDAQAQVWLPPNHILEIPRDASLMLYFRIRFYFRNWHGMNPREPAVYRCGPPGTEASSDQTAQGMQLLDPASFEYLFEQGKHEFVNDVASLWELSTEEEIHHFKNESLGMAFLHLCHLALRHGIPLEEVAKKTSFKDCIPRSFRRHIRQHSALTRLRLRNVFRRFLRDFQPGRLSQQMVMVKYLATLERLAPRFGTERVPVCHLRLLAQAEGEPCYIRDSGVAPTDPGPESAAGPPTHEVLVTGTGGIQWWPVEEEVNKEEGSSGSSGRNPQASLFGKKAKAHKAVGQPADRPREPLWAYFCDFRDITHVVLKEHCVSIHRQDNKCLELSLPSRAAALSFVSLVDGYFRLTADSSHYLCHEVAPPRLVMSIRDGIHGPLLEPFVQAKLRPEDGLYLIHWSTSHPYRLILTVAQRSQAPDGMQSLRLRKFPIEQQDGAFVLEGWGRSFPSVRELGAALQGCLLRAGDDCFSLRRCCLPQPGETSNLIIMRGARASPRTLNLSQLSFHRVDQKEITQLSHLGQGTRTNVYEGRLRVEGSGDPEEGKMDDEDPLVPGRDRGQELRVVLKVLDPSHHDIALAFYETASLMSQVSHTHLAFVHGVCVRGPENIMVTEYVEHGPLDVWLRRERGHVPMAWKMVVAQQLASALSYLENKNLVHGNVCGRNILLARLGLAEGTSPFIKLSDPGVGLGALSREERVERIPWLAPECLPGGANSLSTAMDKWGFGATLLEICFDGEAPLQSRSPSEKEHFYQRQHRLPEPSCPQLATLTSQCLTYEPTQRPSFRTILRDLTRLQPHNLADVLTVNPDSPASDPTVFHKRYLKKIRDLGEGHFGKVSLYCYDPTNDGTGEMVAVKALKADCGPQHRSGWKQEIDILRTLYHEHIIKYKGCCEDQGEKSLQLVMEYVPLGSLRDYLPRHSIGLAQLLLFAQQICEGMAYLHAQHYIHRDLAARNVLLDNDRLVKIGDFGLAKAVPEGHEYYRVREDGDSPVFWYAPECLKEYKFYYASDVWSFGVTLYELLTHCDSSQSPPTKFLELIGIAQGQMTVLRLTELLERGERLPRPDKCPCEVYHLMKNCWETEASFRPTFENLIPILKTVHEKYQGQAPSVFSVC

IC50 [1]: > 10 µM
IC50 [2]: > 10 µM
IC50 [4]: > 10 µM
Cmax [5]: 1.68 nmol/g
IC50 [6]: > 10 µM
IC50 [7]: > 10 µM
IC50 [8]: > 10 µM
IC50 [9]: > 9 µM
IC50 [11]: > 10 µM
QH [14]: 55 mL/min/kg
Drug uptake [15]: 1.52 nmol/g
IC50 [16]: > 10 µM
IC50 [17]: > 10 µM
IC50 [18]: > 10 µM
IC50 [19]: > 10 µM
IC50 [20]: > 10 µM
Tmax [21]: 4 h
SMILES: CCN1CCN(c2ccc(Nc3cc(N(C)C(=O)Nc4c(Cl)c(OC)cc(OC)c4Cl)ncn3)cc2)CC1.O=P(O)(O)O [INFIGRATINIB PHOSPHATE]
IC50 [3]: 0.03 µM
inhibition [10]: Dose-dependent effect
IC50 [12]: 2.19 µM
Activity [13]: Non-toxic
